Source: PubChem
RBBP9 inh = inhibitors of human serine hydrolase RBBP9. inhibition, % at 7.94 µM. O75884. recombinant RBBP9, FP-Rh probe fluorescence polarization. hit rate 0.2% among 220,000;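 active means inhibition above the campaign mean of all tested compounds plus 3 SD, cut at about 14% in these data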;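 further: plate controls were DMSO wells with RBBP9 for no effect and wells lacking RBBP9 protein for full effect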
Target sequence (O75884 whole entry, looked up): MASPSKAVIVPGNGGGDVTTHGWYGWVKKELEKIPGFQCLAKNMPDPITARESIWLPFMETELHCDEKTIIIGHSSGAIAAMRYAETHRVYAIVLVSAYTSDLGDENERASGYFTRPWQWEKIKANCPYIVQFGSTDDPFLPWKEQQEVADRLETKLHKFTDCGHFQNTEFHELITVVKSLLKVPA
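Measured by – fluorescence polarization · Test system – RBBP9 protein · Input – 2.5 µM RBBP9 dispensing solution, before mixing · Measure – percent inhibition from mP, scaled between DMSO and no-protein wells · Benchmarks – DMSO-treated enzyme wells and wells lacking RBBP9 · Times – preincubation 30 min plus labeling 45 min at 25 °C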
PAD4 FP inh = inhibitors of human PAD4 | Q9UM07 | recombinant PAD4, RCA probe fluorescence polarization | inhibition, % at 6.36 µM | hit rate 0.41% among 330,000 | AID 485272;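 active means percent inhibition above a cutoff equal to the mean of all tested compounds plus 3 SD, cut at about 15% in these data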;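 further: 0% = PAD4 with RCA probe and DMSO and 100% = probe without PAD4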
PRMT1 FP inh = inhibitors of human PRMT1; Q99873; recombinant PRMT1, activity-based probe fluorescence polarization; inhibition, % at 2.79 µM; hit rate 1.3% among 370,000; AID 652257;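 active means inhibition above about 21% made by adding two undisclosed values, limit read from the data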
Target sequence (Q99873 whole entry, looked up): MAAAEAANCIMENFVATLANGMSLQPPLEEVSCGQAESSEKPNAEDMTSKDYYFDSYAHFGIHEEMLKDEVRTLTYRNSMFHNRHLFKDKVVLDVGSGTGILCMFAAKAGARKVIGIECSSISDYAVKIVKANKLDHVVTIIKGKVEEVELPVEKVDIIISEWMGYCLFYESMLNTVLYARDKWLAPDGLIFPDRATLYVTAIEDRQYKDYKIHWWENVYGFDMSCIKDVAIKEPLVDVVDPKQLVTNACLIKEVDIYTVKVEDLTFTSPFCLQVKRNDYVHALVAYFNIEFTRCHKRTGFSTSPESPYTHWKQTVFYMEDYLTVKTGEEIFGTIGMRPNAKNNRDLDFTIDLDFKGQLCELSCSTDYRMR
SIAE inh = blocks human sialic acid acetylesterase | AID 1053197 | SIAE FP-Rh probe binding, fluorescence polarization | Q9HAT2 | hit rate 0.69% among 370,000 | inhibition, % at 9.66 µM;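 active means inhibition above a cutoff: mean of compounds within the control limits plus 3 SD of those, cut at about 17% in these data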;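 further: 0% = plate median of compound wells and 100% = probe without SIAE protein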
GSTO1 counter = blocks human GSTO1 in RBBP9 counter-screen. P78417. recombinant GSTO1, activity-based probe fluorescence polarization. inhibition, % at 5.96 µM. hit rate 1.1% among 300,000;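 active means inhibition above the campaign mean inhibition plus 3 SD, cut at about 35% in these data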;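 further: 0% = GSTO1-1 with DMSO and 100% = wells lacking GSTO1-1 enzyme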
PRMT1 inh conf = confirmation of human PRMT1 inhibitors; shares compounds with PRMT1 FP inh; recombinant His-PRMT1, activity-based probe fluorescence polarization; inhibition, % at 2.79 µM; hit rate 42% among 3,300; AID 687036;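 active means mean inhibition across replicates above the hit cutoff derived for the earlier primary screen, cut at about 22% in these data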
Active calls of the source: *; . = no result given. The list is not random: actives were taken first. Their share in the collection is about 2.7%.

SMILES	RBBP9 inh	PAD4 FP inh	PRMT1 FP inh	SIAE inh	GSTO1 counter	PRMT1 inh conf
O=C(CSc1nc(NS(=O)(=O)c2ccccc2)cc(=O)[nH]1)Nc1ccccc1Cl	.	.	29*	-11	.	16
CCN1/C(=C/C=C/C=C/C=C/c2sc3ccccc3[n+]2CC)Sc2ccccc21	.	-38	53*	-35	-31	23*
CC(C(=O)NC1C(=O)N2C(C(=O)O)=C(CSc3nnnn3C)CSC12)n1cc(Cl)cn1 (stereo not drawn)	-6	-4	30*	-1	-1	9
CC1S/C(=N/N=C/c2cccc([N+](=O)[O-])c2)NC1=O (stereo not drawn)	0	-3	1	0	-6	.
O=C1NC2c3c(I)sc(I)c3C(=O)C2O1 (stereo not drawn)	.	.	47*	2	.	15
CCN1CCCC1CNC(=O)Cn1nc(C)n2c(cc3cc(F)ccc32)c1=O (stereo not drawn)	.	-1	33*	5	2	2
CN(NC(=O)/C=C/C(=O)O)c1ncc(C(F)(F)F)cc1Cl	2	7	35*	5	3	6
CCOC(=O)c1ccc(NC(=S)N2CCSC2c2ccc(OC)cc2)cc1 (stereo not drawn)	-12	-3	88*	-21	-4	4
COC(OC)c1nc(SCC(=O)Nc2cccc(Cl)c2)ncc1C(=O)O	1	3	27*	12	-18	3
COc1ccc(/C=N/NC(=O)Cc2csc(Nc3cccc(C(F)(F)F)c3)n2)cc1C	5	-12	1	-33	-21	.
Cc1cccc(CNC(=O)Nc2nnc([C@H]3C[C@H](O)[C@@H](CO)O3)s2)c1	.	.	2	6	.	.
COc1ccccc1NC(=O)CSC1=NCCN1	-5	14	31*	2	3	21
COc1ccc2nc(-c3ccccc3)cc(OC)c2c1	-1	-5	-3	4	-5	.
O=C1CC(N2CCC(c3nc4ccccc4[nH]3)CC2)C(=O)N1c1cccc(F)c1 (stereo not drawn)	6	-7	43*	-3	-5	9
CCOc1ccc(NC2=CC(=O)C(=O)c3ccccc32)cc1	.	.	2	13	.	.
COc1ccccc1NC(=O)CCc1nnc2ccc(N3CCC4(CC3)OCCO4)nn12	.	1	2	-2	0	.
CC(=NOC(=O)c1ccc(Cl)cc1)c1nccs1	.	.	-1	-4	.	.
Cc1cc(Cl)ccc1OCC(=O)Nc1ccc(CN2CCOCC2)cc1	.	.	0	-10	.	.
CN(C)c1ccc(N2C(=O)CC(Nc3ccc(N4CCOCC4)cc3)C2=O)cc1 (stereo not drawn)	-1	-5	6	11	3	.
Cc1ccc(-c2csc(NS(=O)(=O)c3cccc(F)c3)n2)o1	.	-5	54*	-12	.	21
Cc1ccccc1S(=O)(=O)N(C)C[C@H]1OCc2cnnn2CCCC(=O)N([C@H](C)CO)C[C@H]1C	.	.	0	7	.	.
COc1cc(-c2nc(=S)[nH][nH]2)cc(OC)c1OC	-3	5	34*	-2	1	13
CCN(CC)Cc1cc(O)c(CN(CC)CC)cc1O	-6	.	30*	4	.	76*
CC[n+]1c(/C=C(\C)SC)sc2ccccc21	-3	-3	34*	0	-4	13
COc1ccc(OC)c(/C=C/c2ccc3cccc(O)c3n2)c1	.	-8	3	4	16	.
SMILES	RBBP9 inh	PAD4 FP inh	PRMT1 FP inh	SIAE inh	GSTO1 counter	PRMT1 inh conf
COc1cc(/C=C/C=C2/CC/C(=C/C=C/c3ccc(O)c(OC)c3)C2=O)ccc1O	.	.	54*	2	.	13
Cc1cccc(CS(=O)(=O)c2ncc(Cl)c(C(=O)Nc3c(C)cccc3C)n2)c1	.	-1	25*	-4	-3	12
CC(NC(=O)c1cc(S(=O)(=O)N2CCOCC2)cn1C)c1ccccc1 (stereo not drawn)	.	2	-3	1	-2	.
Cc1cc(C)cc(NS(=O)(=O)c2ccc(NC(=S)NC(=O)c3ccc(Br)o3)cc2)c1	-49	-7	-2	-117	-36	.
Cc1ccc(OCCC(=O)OCC(=O)Nc2ccc3c(c2)OCCO3)cc1	.	6	32*	-3	0	9
Cc1c(NC(=O)C(C)Sc2nccn2C)c(=O)n(-c2ccccc2)n1C (stereo not drawn)	.	-1	-2	2	.	.
O=c1cc(-c2ccccc2)nc2cc(-c3ccco3)[nH]n12	-7	-11	30*	8	-29	-1
CCOc1ccc(C2C(C(=O)C3CC3)N3C=C(C#N)C=CC3C2(C#N)C#N)cc1 (stereo not drawn)	-8	0	4	-5	-7	.
FC(F)(F)c1ccccc1Cc1c(-c2ccco2)nc2c3ccccc3ccn12	.	.	32*	-11	.	23*
O=c1cc2c(=O)oc3cc(O)c(O)oc3c2c(O)c1O	-1	.	27*	12	.	31*
Cc1cccc(C)c1NC(=O)C1(C)CSCC(=O)N1CCOc1ccccc1 (stereo not drawn)	.	.	-2	-4	.	.
CCOC(=O)c1[nH]c(=S)n(-c2ccccc2)c1C(=O)OCC	.	.	48*	5	.	7
O=CN(/C=C1\Sc2ccccc2C1=O)Cc1ccccc1	0	2	56*	-19	5	9
CCCCN(CC)S(=O)(=O)c1ccc2c(c1)CCCN2C(C)=O	-3	-1	-1	2	0	.
O=C1/C(=C/c2ccco2)SC(=S)N1CCC(=O)N1CCCCC1CCO (stereo not drawn)	.	-9	26*	3	22	1
c1ccc(CCCN2CCOCC2)cc1	.	.	0	2	.	.
CCOC(=O)Cc1csc(-n2sc3ccccc3c2=O)n1	-14	-4	88*	-18	-13	89*
O=C1CC(N2CCCCCC2)C(=O)N1c1ccc2c(c1)OCO2 (stereo not drawn)	-4	-8	69*	0	6	35*
Cc1ccc(S(=O)(=O)NCCC(=O)N2CCCCCC2)cc1	.	5	3	-14	2	.
Cc1cc2nc(-c3ccc(SCc4ccc(C(=O)O)cc4)nc3)[nH]c2cc1C	-13	-7	26*	-31	-64	22*
Cc1ccccc1CNC(=O)C1CCC(=O)N(CC2CCCCC2)C1 (stereo not drawn)	.	3	2	0	-2	.
COc1ccc(S[C@]2(C(=O)N3CCN(c4ncccn4)CC3)CC(=O)N(P(=O)(OC)OC)[C@@H]2c2ccc(OC)cc2)cc1	.	.	12	-6	.	.
Cc1ccc(NC(=O)CSC2=NCCN2)cc1	-1	1	32*	0	-5	12
CC(C)OC(=O)c1ccc(NC(=O)c2ccccc2)cc1	-7	-1	-1	0	1	.
Oc1ccc(CNc2ccccc2F)c2cccnc12	-1	0	5	9	5	.
Cc1cccc(NC(=O)C2CC(=O)n3cnnc3S2)c1 (stereo not drawn)	-10	1	84*	-4	2	60*
